What all share (format): functional
The subject of assay [1] is Mycobacterium tuberculosis. Description: Antimycobacterial activity against isoniazid-resistant Mycobacterium tuberculosis H37Rv after 16 to 24 hrs by microplate alamar. The procedure, abridged:
(§1)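 MIC by MABA against Mtb strains resistant to isoniazid, rifampin or streptomycin. Values are averages of two to three independent experiments.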

Assay [2] has as its system Mycobacterium tuberculosis. Description: Antimycobacterial activity against rifampin-resistant Mycobacterium tuberculosis H37Rv after 16 to 24 hrs by microplate alamar. The essentials:
as §1

Assay [3] deals with Mycobacterium tuberculosis. Description: Antimycobacterial activity against streptomycin-resistant Mycobacterium tuberculosis H37Rv after 16 to 24 hrs by microplate alamar. The procedure, abridged:
as §1

≈ marks a conversion by molar mass, not a printed value.

This passage reports MIC results from ChEMBL document CHEMBL1156795, “Rational design of 5-phenyl-3-isoxazolecarboxylic acid ethyl esters as growth inhibitors of Mycobacterium tuberculosis. a potent and selective series for further drug development” (J Med Chem, 2010).

Take `CCOC(=O)c1cc(-c2cccc(OCc3c(F)cccc3F)c2)on1`: the MIC (commonly the lowest concentration that inhibits growth of the organism) amounted to 1.1 µM (≈ 0.395 µg/mL) in assay [1], 1 µM (≈ 0.359 µg/mL) in assay [2] and 1.1 µM (≈ 0.395 µg/mL) in assay [3].
Regarding `CCOC(=O)c1cc(-c2cccc(OCc3cccc(F)c3F)c2)on1`, the MIC in assay [1], in assay [2] and in assay [3] was 1 µM (≈ 0.359 µg/mL) each time.
As for `CCOC(=O)c1cc(-c2cccc(OCc3cccc(C(F)(F)F)c3)c2)on1`, the MIC in assay [1] turned out to be 0.9 µM (≈ 0.352 µg/mL); in assay [2], 1 µM (≈ 0.391 µg/mL); in assay [3], 0.9 µM (≈ 0.352 µg/mL).
On to `CCOC(=O)c1cc(-c2cccc(OCc3ccccc3Cl)c2)on1`, for which the MIC in assay [1], in assay [2] and in assay [3] was 1 µM (≈ 0.358 µg/mL) throughout.
For the compound `CCOC(=O)c1cc(-c2cccc(OCc3cccc(Br)c3)c2)on1`, the MIC in assay [1], in assay [2] and in assay [3] was 1 µM (≈ 0.402 µg/mL) throughout.
As for `CCOC(=O)c1cc(-c2cccc(OCc3cc(F)ccc3F)c2)on1`, the MIC worked out at 1 µM (≈ 0.359 µg/mL) in assay [1], 1 µM (≈ 0.359 µg/mL) in assay [2] and 1.2 µM (≈ 0.431 µg/mL) in assay [3].
Take `CCOC(=O)c1cc(-c2cccc(OCc3cccc(C(F)(F)F)c3F)c2)on1`: the MIC was 0.9 µM (≈ 0.368 µg/mL) in assay [1], 1 µM (≈ 0.409 µg/mL) in assay [2] and 1 µM (≈ 0.409 µg/mL) in assay [3].
With `NNC(=O)c1ccncc1` [ISONIAZID], the MIC in assay [1] was over 128 µM; in assay [2], 0.4 µM (≈ 0.0549 µg/mL); in assay [3], 0.5 µM (≈ 0.0686 µg/mL).
Taken in the same sequence, the figures for `CO[C@H]1/C=C/O[C@@]2(C)Oc3c(C)c(O)c4c(O)c(c(/C=N/N5CCN(C)CC5)c(O)c4c3C2=O)NC(=O)/C(C)=C\C=C\[C@H](C)[C@H](O)[C@@H](C)[C@@H](O)[C@@H](C)[C@H](OC(C)=O)[C@@H]1C` [RIFAMPIN] were over 0.1 µM, over 32 µM and over 0.1 µM.
For `CN[C@@H]1[C@H](O[C@H]2[C@H](O[C@H]3[C@H](O)[C@@H](O)[C@H](N=C(N)N)[C@@H](O)[C@@H]3N=C(N)N)O[C@@H](C)[C@]2(O)C=O)O[C@@H](CO)[C@H](O)[C@H]1O` [STREPTOMYCIN] the same measures were 0.4 µM (≈ 0.233 µg/mL), 0.2 µM (≈ 0.116 µg/mL) and over 32 µM.
